Results from the M2OR odorant receptor database.

The molecules below were run against T1, OR2A1 (Homo sapiens) (UniProt Q8NGT9). Conditions: stereoisomer not certain.
T1 sequence (whole entry): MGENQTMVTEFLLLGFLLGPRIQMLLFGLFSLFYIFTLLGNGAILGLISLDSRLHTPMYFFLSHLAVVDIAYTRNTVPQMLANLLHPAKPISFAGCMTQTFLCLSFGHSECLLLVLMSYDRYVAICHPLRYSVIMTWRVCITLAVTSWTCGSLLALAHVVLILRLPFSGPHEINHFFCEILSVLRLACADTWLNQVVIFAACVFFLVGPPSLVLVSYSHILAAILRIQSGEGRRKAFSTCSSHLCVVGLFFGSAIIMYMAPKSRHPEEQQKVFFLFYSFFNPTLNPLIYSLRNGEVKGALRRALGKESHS
How it was run: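 Transient luciferase assays in mammalian cell lines were common, though methods varied by source. The values come from published papers and their supplementary material, with extra details from the original authors when needed. Responsive refers to a measured signal the original authors judged statistically different from baseline, and non-responsive (inactive) to the remainder.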
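Also: active if original authors judged signal statistically different from baseline.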

Odorant receptor agonist call, inactive:
CC(C)=CCCC(C)=CCCC(C)=CCO
CC(O)C(=O)[O-].[H+] (stereo not drawn)
CCCCCCCCO
CCCCCCCCCCCC(=O)O
CCCCCCCC(=O)OC
CCCCCCCCCCCCCC(=O)OCC
C=C(C)C1CC=C(C)CC1 (stereo not drawn)
C=C1CCC2CC1C2(C)C (stereo not drawn)
CC(C=O)Cc1ccc(C(C)(C)C)cc1 (stereo not drawn)
CCC(O)CC
CCCCCCCC(=O)OCC
CCCCCCCCCCCCCCCCCC(=O)OC
CCC(C)CO (stereo not drawn)
CCCCCCCC(=O)[O-].[H+]
CCC(=O)O
CCCCOCC(C)O (stereo not drawn)
Cc1ccc(C(C)C)cc1
CCCCCCCCCCCCCCCC(=O)OC
CCCCCCCCCCCCCCC(=O)O
Cc1cnc(C)cn1
COc1ccc2[nH]cc(CCNC(C)=O)c2c1
CC(C)=CCCC(C)=CCO
CCCCCCC(=O)[O-].[H+]
Cc1cccc(C)c1C
CCCO
CCCCC(=O)C(C)=O
CC(=O)O
CCCCCCCCCCCCCC(=O)O
